From ChEMBL document CHEMBL1641427, “Arylsulfanyl pyrazolones block mutant SOD1-G93A aggregation. Potential application for the treatment of amyotrophic lateral sclerosis” (Bioorg Med Chem, 2011)
In brackets after ≈: the same amount, converted by molar mass.

Key:
[1] = Inhibition of SOD1 G93A mutant aggregation in rat PC12 cells by cytotoxicity protection assay; assay type: cell-based; conditions: PC-12
[2] = Intrinsic clearance in mouse microsome by LC-MS/MS analysis; assay type: ADME; conditions: mouse microsomes
[3] = (§1) Permeability from apical to basolateral side of human Caco2 cells after 2 hrs; assay type: ADME, cell-based, Caco-2; conditions: Caco-2
Summary of the method: (§2)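 Caco-2 cells were seeded on collagen-coated inserts and differentiated for 3 weeks, fed every 2 days. The donor side received 50 μM compound in HBSS with 10 mM HEPES and 1.98 g/L glucose, apical at pH 6.5 and basolateral at pH 7.4, for 2 h. Apical 100 μM Lucifer yellow checked monolayer integrity (<1%/2 h). Papp = dQ/dt/(C0·A), and the ratio is Papp(B→A)/Papp(A→B).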

[4] = system: Caco-2; test: (§3) Ratio of permeability from basolateral to apical side to apical to basolateral side in human Caco2 cells; assay type: ADME, cell-based; summary of the method: as §2
[5] = (§4) Permeability from basolateral to apical side of human Caco2 cells after 2 hrs; assay type: ADME, cell-based, Caco-2; conditions: Caco-2; summary of the method: as §2
[6] = system: Plasma; test: Half life of the compound in mouse plasma at 5 uM; assay type: ADME, cell-free
Summary of the method: (§5)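 Samples taken at 15 s and at 10, 20, 40 and 60 min, precipitated with acetonitrile containing haloperidol internal standard, then LC-MS/MS. Plasma/PBS response ratio fitted to a first-order exponential (1/Y weighting); T1/2 = ln2/k. PBS half-life from its own exponential fit.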

[7] = Aqueous solubility of the compound; assay type: physicochemical; conditions: buffer
Summary of the method: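 DMSO stock 3-fold serially diluted at 100× final, then diluted into PBS to 1% DMSO final. Incubated 1 h at room temperature, inspected visually for precipitate and read at 450 nm. Solubility limit is the highest concentration neither cloudy nor above background absorbance (visual only for coloured compounds).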

[8] = Half life in human microsome by LC-MS/MS analysis; assay type: ADME; conditions: microsomes
[9] = system: Caco-2; test: as §1; assay type: ADME, cell-based; conditions: caco-2, 2 h; summary of the method: as §2
[10] = as §3; assay type: ADME, cell-based; conditions: Caco-2; summary of the method: as §2
[11] = Stability of the compound in PBS assessed as compound remaining after 60 mins; assay type: physicochemical; conditions: read-out: Stability; summary of the method: as §5
[12] = system: Caco-2; test: as §4; assay type: ADME, cell-based; conditions: caco-2, 2 h; summary of the method: as §2
[13] = Half life in mouse microsome by LC-MS/MS analysis; assay type: ADME, microsomes; conditions: for t1/2: microsomes
[14] = system: Plasma (Homo sapiens); test: Ratio of AUC of compound to 4-ethylidene-1H-pyrazol-5(4H)-ones in human serum at 0.10 ug/ml plasma concentration
[15] = system: Plasma (Homo sapiens); test: Ratio of AUC of compound to 4-ethylidene-1H-pyrazol-5(4H)-ones in human serum at 0.05 ug/ml plasma concentration
[16] = system: Mus musculus; test: Plasma area ratio in Tg6799 mouse at 1 mg/kg, ip after 10 mins by LC-MS/MS analysis; assay type: ADME, organism-based; parameters: dose 1 mg/kg, route intraperitoneal; conditions: in vivo
Summary of the method: (§6)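 Female Tg6799 mice (B6/SJL background), n=3, given 1 mg/kg i.p. in 60% PBS/40% DMSO (100 μL per 10 g) and killed at 10 min. Plasma collected by centrifugation. Brain PBS-perfused via left ventricle, excised, weighed and homogenized in acetonitrile with internal standard. Analyte measured by LC-MS/MS as ratio to internal standard; plasma in μg/mL, brain in μg/g. Brain/plasma ratio computed after μM conversion assuming brain density 1 g/mL. Mean ± SD.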

[17] = Intrinsic clearance in mouse microsome by LC-MS/MS analysis in presence of NADPH; assay type: ADME; conditions: mouse microsomes
[18] = system: Plasma (Homo sapiens); test: Ratio of AUC of compound to 4-ethylidene-1H-pyrazol-5(4H)-ones in human serum at 0.01 ug/ml plasma concentration
[19] = Ratio of drug level in brain to plasma in Tg6799 mouse at 1 mg/kg, ip after 10 mins by LC-MS/MS analysis; assay type: ADME, organism-based; parameters: dose 1 mg/kg, route intraperitoneal; summary of the method: as §6
[20] = Drug level in Tg6799 mouse plasma at 1 mg/kg, ip after 10 mins by LC-MS/MS analysis; assay type: ADME, organism-based; parameters: dose 1 mg/kg, route intraperitoneal; conditions: read-out: Drug uptake; summary of the method: as §6
[21] = Ratio of AUC of compound to 4-ethylidene-1H-pyrazol-5(4H)-ones in pig brain at 1 ug/ml brain extract concentration; assay type: ADME, tissue-based, Sus scrofa; conditions: in vivo
Summary of the method: (§7)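 Brain standards: analyte added to pig brain pieces (300–500 mg) with acetonitrile and internal standard at final 0.05, 0.10, 0.5 and 1.0 μg/mL (1 mL total). Homogenized, then 20 μL aliquot run by LC-MS/MS. Analyte/internal standard response taken. Triplicate.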

[22] = Ratio of AUC of compound to 4-ethylidene-1H-pyrazol-5(4H)-ones in pig brain at 0.50 ug/ml brain extract concentration; assay type: ADME, tissue-based, Sus scrofa; conditions: in vivo; summary of the method: as §7
[23] = Ratio of AUC of compound to 4-ethylidene-1H-pyrazol-5(4H)-ones in pig brain at 0.05 ug/ml brain extract concentration; assay type: ADME, tissue-based, Sus scrofa; conditions: in vivo; summary of the method: as §7
[24] = system: Mus musculus; test: Brain area ratio in Tg6799 mouse at 1 mg/kg, ip after 10 mins by LC-MS/MS analysis; assay type: ADME, organism-based; parameters: dose 1 mg/kg, route intraperitoneal; conditions: in vivo; summary of the method: as §6
[25] = Drug level in Tg6799 mouse brain measured per gram of tissue at 1 mg/kg, ip after 10 mins by LC-MS/MS analysis; assay type: ADME, organism-based; parameters: dose 1 mg/kg, route intraperitoneal; conditions: read-out: Drug uptake; summary of the method: as §6
[26] = system: Plasma (Homo sapiens); test: Ratio of AUC of compound to 4-ethylidene-1H-pyrazol-5(4H)-ones in human serum at 0.50 ug/ml plasma concentration
[27] = Ratio of AUC of compound to 4-ethylidene-1H-pyrazol-5(4H)-ones in pig brain at 0.10 ug/ml brain extract concentration; assay type: ADME, tissue-based, Sus scrofa; conditions: in vivo; summary of the method: as §7
[28] = system: Brain; test: Effect of compound on Tg6799 mouse brain weight at 1 mg/kg, ip after 10 mins; assay type: ADME, organism-based; parameters: dose 1 mg/kg, route intraperitoneal; conditions: in vivo

SMILES	EC50 [1] [µM]	other results
Cc1nnc(SCc2cc(=O)[nH][nH]2)s1	16	
Cc1cc(SCC2=NNC(=O)/C2=C\N(C)C)c(C)cc1Cl	5.3	
O=c1cc(CSc2nnnn2-c2ccccc2)[nH]n1-c1ccccc1	6.6	
O=c1cc(CSc2ccccn2)[nH][nH]1	46	
CC(=O)CC(c1ccccc1)c1c(O)c2ccccc2oc1=O (centres undefined) [WARFARIN]		CLint scaled [2]: 6 mL/min/kg
O=c1cc(CSc2ccccc2)[nH][nH]1	10.1	
CNC(=C[N+](=O)[O-])NCCSCc1ccc(CN(C)C)o1 [RANITIDINE]		Papp A→B at 2 h [3]: 0.6 ×10⁻⁶ cm/s; Ratio [4]: 1; Papp B→A at 2 h [5]: 0.6 ×10⁻⁶ cm/s
Cn1[nH]c(CSc2ccc(Cl)cc2)cc1=O	5.4	
Cc1cc(SCc2cc(=O)[nH][nH]2)c(Cl)cc1Cl	0.55	t1/2 [6]: 16 min; solubility [7]: 56 µM (≈ 16.2 µg/mL); t1/2 [8]: 39 min; Papp [9]: 4.7 ×10⁻⁶ cm/s; efflux ratio [10]: 0.1; remaining at 1 h [11]: 100%; Papp [12]: 0.46 ×10⁻⁶ cm/s; t1/2 [13]: 13 min
O=C1ON=C(CSc2ccccc2)/C1=C/c1ccccc1	165	
O=c1cc(CSc2ccc(Cl)cc2Cl)[nH][nH]1	1.15	
O=C1/C(=C\c2ccc(-c3cccc(C(F)(F)F)c3)o2)C(CSc2ccccc2)=NN1c1ccccc1	35	
O=c1cc(CSc2ccc(Cl)cc2)[nH][nH]1	1.93	
O=c1cc(CSc2ccc(Br)cc2)[nH][nH]1	1.8	
O=c1cc(CSc2ccc(F)cc2)[nH][nH]1	3.44	
Cc1ccc(SCC2=NN(c3ccccc3)C(=O)/C2=C\C2=NCN=C2c2ccccc2)cc1	10	
O=c1cc(CSc2ccccc2Cl)[nH][nH]1	3.05	

SMILES	EC50 [1] [µM]	other results
CC(C)(C)c1ccc(SCc2cc(=O)[nH][nH]2)cc1	2.31	
Cc1ccc(SCc2cc(=O)[nH][nH]2)cc1	2	
Cc1ccc(SCc2cc(=O)n(-c3nc(C)cc(C)n3)[nH]2)cc1	3.5	
O=c1cc(CSc2ccc(-c3ccccc3)cc2)[nH][nH]1	4.06	
O=c1cc(CSc2ccc([N+](=O)[O-])cc2)[nH][nH]1	2.4	
O=c1cc(CSc2c(Cl)cccc2Cl)[nH][nH]1	0.95	
Cc1nnc(SCc2cc(=O)n(-c3nc4ccccc4s3)[nH]2)s1	44	
O=C1NN=C(CSc2ccccc2)/C1=C/c1ccccc1	> 32	
O=c1cc(CSc2cc(Cl)cc(Cl)c2)[nH][nH]1	0.17	
Cc1ccc(SCC2=NN(c3ccccc3)C(=O)/C2=C\c2ccc(-c3cccc(C(F)(F)F)c3)o2)cc1	4.1	
O=c1cc(CSc2ccc(Cl)c(Cl)c2)[nH][nH]1	1.89	
COc1ccc(SCc2cc(=O)[nH][nH]2)cc1	1.81	
O=c1cc(CSc2ccc(Cl)cc2)[nH]n1-c1ccccc1	3.46	
Cc1cc(SCc2cc(=O)[nH][nH]2)c(C)cc1Cl	0.4	Ratio AUC [14]: 0.637; Ratio AUC [15]: 0.304; Ratio [16]: 0; CLint scaled [17]: 242 mL/min/kg; Ratio AUC [18]: 0.068; Ratio [19]: 0.19; concentration at 10 min [20]: 1960 ng/mL; Ratio AUC [21]: 2.48; Ratio AUC [22]: 1.11; CLint scaled [2]: 63 mL/min/kg; Ratio AUC [23]: 0.148; Ratio [24]: 0; concentration at 10 min [25]: 360 ng/g; Ratio AUC [26]: 1.58; Ratio AUC [27]: 0.268; Activity [28]: 0.399 g; t1/2 [13]: 15 min
Cc1cc(C)nc(-n2[nH]c(CSc3nnc(C)s3)cc2=O)n1	6.7	
O=c1cc(CSc2cccc(Cl)c2)[nH][nH]1	1.11	
Cc1cc(SCC2=NNC(=O)/C2=C\N(C)C)c(Cl)cc1Cl	0.9	CLint scaled [17]: 924 mL/min/kg; CLint scaled [2]: 135 mL/min/kg; half-life ([13]; mouse microsomes): 4 min
